Columns and labels:
[1] = Drug uptake in lysosomes of human Fa2N-4 cells assessed as inhibition of LysoTracker Red fluorescence after 30 mins; format: ADME, cell-based, Lysosome; conditions: Fa2N-4, 0.5 h
[2] = Drug uptake in lysosomes of human Fa2N-4 cells assessed as inhibition of LysoTracker Red fluorescence at 500 uM after 30 mins relative to control; format: cell-based, Lysosome; conditions: Fa2N-4 cells (lysosomes), probe LysoTracker Red
Method in brief: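 Fa2N-4 cells at 50,000/well on collagen, rinsed with PBS. Drug (methanol stock diluted in supplemented modified Chee's medium; final 1–500 μM) with LysoTracker Red 50 nM final, 30 min, 37°C, triplicate. Cells PBS-rinsed and solubilised in acetonitrile. Fluorescence read at ex 530/em 590 nm. Medium kept for LDH release.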

[3] = Drug uptake in lysosomes of human Fa2N-4 cells assessed as cellular partitioning measured per 10^6 cells at 1 uM after 5 mins by LC-MS analysis; format: ADME, cell-based, Lysosome; conditions: fa2n-4, 5 min
Method in brief: (§1)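 Fa2N-4 cells, plated at 50,000/well on collagen in MFE with 10% newborn calf serum, switched to serum-free medium after attachment and used 36–48 h after plating. Substrate 1 μM in serum-free MFE, 37±1°C. Cells and substrate solution preincubated apart 5 min, then combined (± ammonium chloride 50 mM, nigericin 10 μM plus monensin 20 μM, or co-drug). Stopped with ice-cold PBS, washed, lysed in acetonitrile with internal standard, quantified by LC-MS/MS.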

[4] = Drug uptake in lysosomes of human Fa2N-4 cells assessed as cellular partitioning measured per 10^6 cells at 1 uM after 5 mins by LC-MS analysis in presence of ammonium chloride; format: ADME, cell-based, Lysosome; conditions: fa2n-4, 5 min; method in brief: as §1
[5] = Drug uptake in lysosomes of human Fa2N-4 cells assessed as cellular partitioning at 1 uM preincubated with ammonium chloride followed by compound treatment measured after 5 mins by LC-MS analysis; format: ADME, cell-based, Lysosome; conditions: fa2n-4, 5 min
Method in brief: (§2)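 Inhibitor is ammonium chloride 50 mM or chloroquine 200 μM. Three orders of addition: added together with substrate; added 5 min before substrate and left in; or added 5 min before substrate, then cells washed before substrate. Stopped with ice-cold PBS, acetonitrile lysis with internal standard, LC-MS/MS.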

[6] = Drug uptake in lysosomes of human Fa2N-4 cells assessed as cellular partitioning at 1 uM after 5 mins by LC-MS analysis in presence of dextromethorphan; format: ADME, cell-based, Lysosome; conditions: fa2n-4, 5 min; method in brief: as §1
[7] = Drug uptake in lysosomes of human Fa2N-4 cells assessed as cellular partitioning at 1 uM after 5 mins by LC-MS analysis in presence of diclofenac; format: ADME, cell-based, Lysosome; conditions: fa2n-4, 5 min; method in brief: as §1
[8] = Drug uptake in lysosomes of human Fa2N-4 cells assessed as cellular partitioning at 1 uM after 5 mins by LC-MS analysis in presence of ammonium chloride; format: ADME, cell-based, Lysosome; conditions: fa2n-4, 5 min; method in brief: as §1
[9] = Drug uptake in lysosomes of human Fa2N-4 cells assessed as cellular partitioning at 1 uM after 5 mins by LC-MS analysis in presence of nigericin and monensin; format: ADME, cell-based, Lysosome; conditions: fa2n-4, 5 min; method in brief: as §1
[10] = Drug uptake in lysosomes of human Fa2N-4 cells assessed as cellular partitioning at 1 uM after 5 mins by LC-MS analysis in presence of ammonium chloride, nigericin and monensin; format: ADME, cell-based, Lysosome; conditions: fa2n-4, 5 min; method in brief: as §1
[11] = Drug uptake in lysosomes of human Fa2N-4 cells assessed as cellular partitioning at 1 uM preincubated with chloroquine followed by compound treatment measured after 5 mins by LC-MS analysis; format: ADME, cell-based, Lysosome; conditions: fa2n-4, 5 min; method in brief: as §2
[12] = Drug uptake in lysosomes of human Fa2N-4 cells assessed as cellular partitioning at 1 uM after 5 mins by LC-MS analysis in presence of chloroquine; format: ADME, cell-based, Lysosome; conditions: fa2n-4, 5 min; method in brief: as §2
[13] = Drug uptake in lysosomes of human Fa2N-4 cells assessed as cellular partitioning at 1 uM measured at 10 mins by LC-MS analysis in presence of ammonium chloride; format: ADME, cell-based, Lysosome; conditions: fa2n-4, 10 min; method in brief: as §1
[14] = Drug uptake in lysosomes of human Fa2N-4 cells assessed as cellular partitioning at 1 uM after 5 mins by LC-MS analysis in presence of astemizole; format: ADME, cell-based, Lysosome; conditions: fa2n-4, 5 min; method in brief: as §1
[15] = Drug uptake in lysosomes of human Fa2N-4 cells assessed as cellular partitioning at 1 uM preincubated with chloroquine for 5 mins followed by media washout and compound treatment measured after 5 mins by LC-MS analysis; format: ADME, cell-based, Lysosome; conditions: fa2n-4, 5 min; method in brief: as §2
[16] = Drug uptake in lysosomes of human Fa2N-4 cells assessed as cellular partitioning at 1 uM after 5 mins by LC-MS analysis in presence of imipramine; format: ADME, cell-based, Lysosome; conditions: fa2n-4, 5 min; method in brief: as §1
[17] = Drug uptake in lysosomes of human Fa2N-4 cells assessed as cellular partitioning at 1 uM co-incubated with chloroquine for 5 mins by LC-MS analysis; format: ADME, cell-based, Lysosome; conditions: fa2n-4, 5 min; method in brief: as §2
[18] = Drug uptake in lysosomes of human Fa2N-4 cells assessed as cellular partitioning at 1 uM co-incubated with ammonium chloride for 5 mins by LC-MS analysis; format: ADME, cell-based, Lysosome; conditions: fa2n-4, 5 min; method in brief: as §1
[19] = Drug uptake in lysosomes of human Fa2N-4 cells assessed as cellular partitioning at 1 uM preincubated with ammonium chloride for 5 mins followed by media washout and compound treatment measured after 5 mins by LC-MS analysis; format: ADME, cell-based, Lysosome; conditions: fa2n-4, 5 min; method in brief: as §2
[20] = Drug uptake in lysosomes of human Fa2N-4 cells assessed as cellular partitioning at 1 uM after 5 mins by LC-MS analysis in presence of rifampin; format: ADME, cell-based, Lysosome; conditions: fa2n-4, 5 min; method in brief: as §1
[21] = Drug uptake in lysosomes of human Fa2N-4 cells assessed as cellular partitioning at 1 uM up to 10 mins by LC-MS analysis; format: ADME, cell-based, Lysosome; conditions: fa2n-4, 10 min; method in brief: as §1
[22] = Drug uptake in lysosomes of human Fa2N-4 cells assessed as cellular partitioning at 1 uM after 5 mins by LC-MS analysis in presence of atorvastatin; format: ADME, cell-based, Lysosome; conditions: fa2n-4, 5 min; method in brief: as §1

| Compound | IC50 [1] | also measured |
| --- | --- | --- |
| CC(=O)Nc1ccc(O)cc1 [ACETAMINOPHEN] | > 500 µM |  |
| CCN(CC)Cc1cc(Nc2ccnc3cc(Cl)ccc23)ccc1O [AMODIAQUINE] | > 500 µM | inhibition at 0.5 h, 500 µM [2]: > 25% |
| COc1ccc(CCN2CCC(Nc3nc4ccccc4n3Cc3ccc(F)cc3)CC2)cc1 [ASTEMIZOLE] | 110 µM |  |
| CC(C)c1c(C(=O)Nc2ccccc2)c(-c2ccccc2)c(-c2ccc(F)cc2)n1CC[C@@H](O)C[C@@H](O)CC(=O)O [ATORVASTATIN] | > 500 µM | Drug uptake [3]: < 11 pmol; Drug uptake [4]: 34 pmol |
| O=C(O)COCCN1CCN(C(c2ccccc2)c2ccc(Cl)cc2)CC1 (stereo not given) [CETIRIZINE] | > 500 µM |  |
| CCN(CC)CCCC(C)Nc1ccnc2cc(Cl)ccc12 (stereo not given) [CHLOROQUINE] | 220 µM |  |
| CNCCCN1c2ccccc2CCc2ccccc21 [DESIPRAMINE] | 220 µM |  |
| COc1ccc2c(c1)[C@]13CCCC[C@@H]1[C@H](C2)N(C)CC3 [DEXTROMETHORPHAN] | > 500 µM | inhibition at 0.5 h, 500 µM [2]: > 25% |
| O=C(O)Cc1ccccc1Nc1c(Cl)cccc1Cl [DICLOFENAC] | > 500 µM |  |
| C#Cc1cccc(Nc2ncnc3cc(OCCOC)c(OCCOC)cc23)c1 [ERLOTINIB] | > 500 µM |  |
| OC(Cn1cncn1)(Cn1cncn1)c1ccc(F)cc1F [FLUCONAZOLE] | > 500 µM |  |
| CNCCC(Oc1ccc(C(F)(F)F)cc1)c1ccccc1 (stereo not given) [FLUOXETINE] | 150 µM |  |
| CC(C)n1c(/C=C/C(O)CC(O)CC(=O)O)c(-c2ccc(F)cc2)c2ccccc21 (stereo not given) [FLUVASTATIN] | > 500 µM |  |
| CC(C)Cc1ccc(C(C)C(=O)O)cc1 (stereo not given) [IBUPROFEN] | > 500 µM |  |
| CN(C)CCCN1c2ccccc2CCc2ccccc21 [IMIPRAMINE] | 260 µM |  |
| CC(C(=O)O)c1cccc(C(=O)c2ccccc2)c1 (stereo not given) [KETOPROFEN] | > 500 µM |  |
| O=C(c1ccccc1)c1ccc2n1CCC2C(=O)O (stereo not given) [KETOROLAC] | > 500 µM |  |
| CC(CCc1ccccc1)NCC(O)c1ccc(O)c(C(N)=O)c1 (stereo not given) [LABETALOL] | > 500 µM | inhibition at 0.5 h, 500 µM [2]: > 25% |
| CS(=O)(=O)CCNCc1ccc(-c2ccc3ncnc(Nc4ccc(OCc5cccc(F)c5)c(Cl)c4)c3c2)o1 [LAPATINIB] | 380 µM |  |
| COC(=O)C1=C(C)NC(C)=C(C(=O)OC)C1c1ccccc1[N+](=O)[O-] [NIFEDIPINE] | > 500 µM |  |
| Fc1ccc([C@@H]2CCNC[C@H]2COc2ccc3c(c2)OCO3)cc1 [PAROXETINE] | 130 µM |  |
| CC[C@H](C)C(=O)O[C@H]1C[C@H](O)C=C2C=C[C@H](C)[C@H](CC[C@@H](O)C[C@@H](O)CC(=O)O)[C@H]21 [PRAVASTATIN] | > 500 µM |  |
| CC(C)NCC(O)COc1cccc2ccccc12 (stereo not given) [PROPRANOLOL] |  | Drug uptake [5]: Not Active; Drug uptake [6]: Not Active; Drug uptake [7]: Active; Drug uptake [8]: Not Active; Drug uptake [9]: Not Active; Drug uptake [10]: Not Active; Drug uptake [11]: Not Active; Drug uptake [12]: Not Active; Drug uptake [13]: Not Active; Drug uptake [14]: Not Active; Drug uptake [15]: Not Active; Drug uptake [16]: Not Active; Drug uptake [17]: Not Active; Drug uptake [18]: Not Active; Drug uptake [19]: Active; Drug uptake [20]: Active; Drug uptake [3]: 189 pmol; Drug uptake [4]: Not Active; Drug uptake [21]: Not Active; Drug uptake [22]: Active |
| CCN1CCC[C@H]1CNC(=O)c1c(O)c(Cl)cc(Cl)c1OC [RACLOPRIDE] | > 500 µM |  |
| CC(C)c1nc(N(C)S(C)(=O)=O)nc(-c2ccc(F)cc2)c1/C=C/[C@@H](O)C[C@@H](O)CC(=O)O [ROSUVASTATIN] | > 500 µM |  |
| CN1C(C(=O)Nc2ccccn2)=C(O)c2sccc2S1(=O)=O [TENOXICAM] | > 500 µM |  |
